Three compounds from ChEMBL document CHEMBL1649247, “Fluoroquinolone resistance in Mycobacterium tuberculosis and mutations in gyrA and gyrB” (2009) can be followed below.

For experiment [1], the system named is Mycobacterium tuberculosis. In words: Antimycobacterial activity against Mycobacterium tuberculosis 08-0762 by resazurin microtiter assay. In kind it is functional. Summed up: (§1)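 Isolates taken from fresh Löwenstein-Jensen subcultures grown at 37°C for at most 4 weeks. Drug stocks 1 mg/ml in 0.1 N NaOH, filter sterilized, stored at −20°C less than 2 months. MIC read by resazurin microtiter assay following a previously described protocol.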

Experiment [2] relates to Mycobacterium tuberculosis. In words: Antimycobacterial activity against Mycobacterium tuberculosis 08-0764 by resazurin microtiter assay. In kind it is functional. In short, it runs like this:
as §1

Experiment [3] concerns Mycobacterium tuberculosis. In words: Antimycobacterial activity against Mycobacterium tuberculosis 08-0774 by resazurin microtiter assay. In kind it is functional. Summed up: as §1
Experiment [4] relates to Mycobacterium tuberculosis. In words: Antimycobacterial activity against Mycobacterium tuberculosis 08-0781 by resazurin microtiter assay. It counts as functional. In short, it runs like this: as §1
For experiment [5], the system named is Mycobacterium tuberculosis. In words: Antimycobacterial activity against Mycobacterium tuberculosis 08-0782 by resazurin microtiter assay. It counts as functional. In short, it runs like this: as §1
Experiment [6] relates to Mycobacterium tuberculosis. In words: Antimycobacterial activity against Mycobacterium tuberculosis 08-0789 by resazurin microtiter assay. It counts as functional. Summed up: as §1
Experiment [7] concerns Mycobacterium tuberculosis. In words: Antimycobacterial activity against Mycobacterium tuberculosis 08-0762 assessed as microbial susceptibility by agar proportion method. In kind it is functional, organism-based. Summed up: (§2)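 Clinical isolates freshly subcultured on Löwenstein-Jensen medium, held at 37°C no longer than 4 weeks. Fluoroquinolone stocks 1 mg/ml in 0.1 N NaOH, filter sterilized, kept at −20°C under 2 months. Standard proportion method on 7H11 agar; breakpoints 2 mg/liter ofloxacin, 0.5 mg/liter moxifloxacin and gatifloxacin; scored susceptible or resistant.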

Experiment [8] has as its system Mycobacterium tuberculosis. In words: Antimycobacterial activity against Mycobacterium tuberculosis 08-0764 assessed as microbial susceptibility by agar proportion method. In kind it is functional, organism-based. In short, it runs like this:
as §2

Experiment [9] deals with Mycobacterium tuberculosis. In words: Antimycobacterial activity against Mycobacterium tuberculosis 08-0774 assessed as microbial susceptibility by agar proportion method. It counts as functional, organism-based. In short, it runs like this:
as §2

Experiment [10] concerns Mycobacterium tuberculosis. In words: Antimycobacterial activity against Mycobacterium tuberculosis 08-0781 assessed as microbial susceptibility by agar proportion method. It counts as functional, organism-based. In short, it runs like this: as §2
Experiment [11] relates to Mycobacterium tuberculosis. In words: Antimycobacterial activity against Mycobacterium tuberculosis 08-0782 assessed as microbial susceptibility by agar proportion method. It counts as functional, organism-based. In short, it runs like this: as §2
Experiment [12] has as its system Mycobacterium tuberculosis. In words: Antimycobacterial activity against Mycobacterium tuberculosis 08-0789 assessed as microbial susceptibility by agar proportion method. It counts as functional, organism-based. Summed up:
as §2

Values after ≈ are worked out from the molar mass of the structure shown. Active and inactive are the calls of the source. The calls are words filed in the database; no cut-off is given here.

Turning to `COc1c(N2C[C@@H]3CCCN[C@@H]3C2)c(F)cc2c(=O)c(C(=O)O)cn(C3CC3)c12` [MOXIFLOXACIN], the minimal inhibitory concentration (MIC) in experiment [1], in experiment [2], in experiment [3], in experiment [4], in experiment [5] and in experiment [6] was ≤ 0.125 mg/L throughout. The result in [7], in [8], in [9], in experiment [10], in [11] and in experiment [12] was Active.
Take `CC1COc2c(N3CCN(C)CC3)c(F)cc3c(=O)c(C(=O)O)cn1c23` (stereo unspecified) [OFLOXACIN]: the MIC was 0.5 mg/L (≈ 1.38 µM) in experiment [1]; 0.5 mg/L (≈ 1.38 µM) in [2]; ≤ 0.25 mg/L in [3]; ≤ 0.25 mg/L in experiment [4]; 0.5 mg/L (≈ 1.38 µM) in experiment [5]; 0.5 mg/L (≈ 1.38 µM) in [6]. Further, the result in experiment [7], in experiment [8], in experiment [9], in [10], in experiment [11] and in experiment [12] was Active.
For the compound `COc1c(N2CCNC(C)C2)c(F)cc2c(=O)c(C(=O)O)cn(C3CC3)c12` (stereo unspecified) [GATIFLOXACIN], the MIC in experiment [1] is ≤ 0.062 mg/L; in experiment [2] it was ≤ 0.062 mg/L; in experiment [3], ≤ 0.062 mg/L; in experiment [4], ≤ 0.062 mg/L; in experiment [5], 0.125 mg/L (≈ 0.333 µM); in experiment [6], ≤ 0.062 mg/L. Besides, the outcome in experiment [7], in [8], in experiment [9], in experiment [10], in [11] and in [12] was Active.
